Measured values taken from ChEMBL document CHEMBL3286113, “New potent antibacterial oxazolidinone (MRX-I) with an improved class safety profile” (J Med Chem, 2014).
Values after ≈ are worked out from the molar mass of the structure shown.

How the values were obtained:
[1] = system: Streptococcus pyogenes; experiment: Antibacterial activity against Streptococcus pyogenes isolate 556 in po dosed mouse systemic infection model; assay type: functional; details: isolate 556, po
[2] = system: Rattus norvegicus; experiment: Toxicity in female rat assessed as effect on mean corpuscular volume at 100 mg/kg/day, po bid administered for 4 weeks (reference value: 53.72 fL); assay type: organism-based; design: route oral; details: in vivo, 672 h
[3] = system: Streptococcus sanguinis; experiment: Antibacterial activity against Streptococcus sanguinis; assay type: functional
[4] = target: T1, Amine oxidase [flavin-containing] A (Homo sapiens, UniProt P21397); experiment: Inhibition of MAO-A (unknown origin) using tyramine as substrate after 30 to 60 mins by fluorescence plate reader analysis
T1 sequence (P21397 whole entry): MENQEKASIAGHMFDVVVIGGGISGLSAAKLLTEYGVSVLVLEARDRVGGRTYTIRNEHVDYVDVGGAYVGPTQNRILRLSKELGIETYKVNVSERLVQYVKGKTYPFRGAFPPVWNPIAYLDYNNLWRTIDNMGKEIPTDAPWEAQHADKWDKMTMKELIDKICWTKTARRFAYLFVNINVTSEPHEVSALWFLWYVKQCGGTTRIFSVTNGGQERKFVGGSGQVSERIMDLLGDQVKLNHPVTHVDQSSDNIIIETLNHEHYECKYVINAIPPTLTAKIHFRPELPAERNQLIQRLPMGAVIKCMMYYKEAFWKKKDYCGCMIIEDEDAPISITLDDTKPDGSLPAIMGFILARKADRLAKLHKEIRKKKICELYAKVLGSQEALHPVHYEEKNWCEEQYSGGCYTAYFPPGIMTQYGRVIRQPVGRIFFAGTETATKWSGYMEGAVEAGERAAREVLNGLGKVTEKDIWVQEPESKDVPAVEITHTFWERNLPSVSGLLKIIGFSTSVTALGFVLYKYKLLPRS

[5] = system: Staphylococcus aureus; experiment: Antibacterial activity against methicillin-resistant Staphylococcus aureus isolate 0612 in po dosed mouse systemic infection model; assay type: functional; details: isolate 0612, po
[6] = system: Streptococcus pneumoniae; experiment: Antibacterial activity against penicillin-resistant Streptococcus pneumoniae isolate 0613 in po dosed mouse systemic infection model; assay type: functional; details: isolate 0613, po
[7] = system: Staphylococcus aureus; experiment: Antibacterial activity against methicillin-resistant Staphylococcus aureus by broth microdilution method; assay type: functional
Outline: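 MIC determined against methicillin-resistant S. aureus strain SAU1009.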

[8] = system: Staphylococcus aureus; experiment: Antibacterial activity against methicillin-resistant Staphylococcus aureus by agar dilution method; assay type: functional
Outline: (§1)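 MIC determined by agar dilution across S. aureus/MRSA isolates; MIC90 is the concentration inhibiting 90% of strains tested.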

[9] = system: Staphylococcus aureus; experiment: Antibacterial activity against Staphylococcus aureus by agar dilution method; assay type: functional; outline: as §1
[10] = system: Rattus norvegicus; experiment: Toxicity in female rat assessed as effect on hematocrit level at 100 mg/kg/day, po bid administered for 4 weeks (reference value: 39.08%); assay type: organism-based; design: route oral; details: in vivo, 672 h
[11] = system: Rattus norvegicus; experiment: Toxicity in female rat assessed as effect on RBC count at 100 mg/kg/day, po bid administered for 4 weeks (reference value: 7.28 x 10^12/L); assay type: organism-based; design: route oral; details: in vivo, 672 h
[12] = system: Rattus norvegicus; experiment: Toxicity in female rat assessed as effect on mean corpuscular hemoglobin level at 100 mg/kg/day, po bid administered for 4 weeks (reference value: 19.5 pg); assay type: organism-based; design: route oral; details: in vivo, 672 h
[13] = system: Enterococcus; experiment: Bacteriostatic activity against vancomycin-sensitive Enterococcus; assay type: functional
[14] = system: Enterococcus faecalis; experiment: Antibacterial activity against vancomycin-resistant Enterococcus faecalis isolate EFL 4041 in po dosed mouse systemic infection model; assay type: functional; details: isolate EFL 4041, po
[15] = system: Rattus norvegicus; experiment: Toxicity in female rat assessed as effect on WBC count at 100 mg/kg/day, po bid administered for 4 weeks (reference value: 3.66 x 10^9/L); assay type: organism-based; design: route oral; details: in vivo, 672 h
[16] = system: Streptococcus pneumoniae; experiment: Antibacterial activity against penicillin intermediate-sensitive Streptococcus pneumoniae ATCC 49619 clinical isolate in po dosed mouse systemic infection model; assay type: functional; details: ATCC 49619, po
[17] = system: Staphylococcus aureus; experiment: Antibacterial activity against methicillin-sensitive Staphylococcus aureus ATCC 29213 in po dosed mouse systemic infection model; assay type: functional; details: ATCC 29213, po
[18] = system: Staphylococcus; experiment: Antibacterial activity against coagulase-negative Staphylococcus; assay type: functional
[19] = system: Streptococcus pyogenes; experiment: Antibacterial activity against Streptococcus pyogenes; assay type: functional
[20] = system: Rattus norvegicus; experiment: Toxicity in female rat assessed as effect on lymphocyte count at 100 mg/kg/day, po bid administered for 4 weeks (reference value: 74.8%); assay type: organism-based; design: route oral; details: in vivo, 672 h
[21] = system: Staphylococcus aureus; experiment: Antibacterial activity against linezolid-resistant Staphylococcus aureus isolate 4184; assay type: functional
[22] = system: Rattus norvegicus; experiment: Toxicity in female rat assessed as effect on hemoglobin level at 100 mg/kg/day, po bid administered for 4 weeks (reference value: 141.8 g/L); assay type: organism-based; design: route oral; details: in vivo, 672 h
[23] = system: Staphylococcus epidermidis; experiment: Antibacterial activity against methicillin-sensitive Staphylococcus epidermidis; assay type: functional
[24] = system: Staphylococcus aureus; experiment: Antibacterial activity against methicillin-resistant Staphylococcus aureus isolate 0605 in po dosed mouse systemic infection model; assay type: functional; details: isolate 0605, po
[25] = system: Staphylococcus aureus; experiment: Antibacterial activity against methicillin-sensitive Staphylococcus aureus isolate 15 in po dosed mouse systemic infection model; assay type: functional; details: isolate 15, po
[26] = system: Staphylococcus aureus; experiment: Antibacterial activity against Staphylococcus aureus in po dosed mouse septicemia model; assay type: functional
[27] = Myelosuppression activity against human CD34-positive blood stem/progenitor cells assessed as growth inhibition after 9 to 10 days by CellTiter-Glo luminescent assay
[28] = system: Streptococcus pneumoniae; experiment: Bactericidal activity against penicillin-sensitive Streptococcus pneumoniae; assay type: functional
[29] = system: Streptococcus pneumoniae; experiment: Antibacterial activity against penicillin-sensitive Streptococcus pneumoniae isolate 0806 in po dosed mouse systemic infection model; assay type: functional; details: isolate 0806, po
[30] = system: Rattus norvegicus; experiment: Toxicity in female rat assessed as effect on platelet count at 100 mg/kg/day, po bid administered for 4 weeks (reference value: 654.6 x 10^9/L); assay type: organism-based; design: route oral; details: in vivo, 672 h
[31] = system: Rattus norvegicus; experiment: Toxicity in female rat assessed as effect on neutrophil count at 100 mg/kg/day, po bid administered for 4 weeks (reference value: 22.4%); assay type: organism-based; design: route oral; details: in vivo, 672 h
[32] = system: Staphylococcus; experiment: Antibacterial activity against beta-lactamase-negative Staphylococcus; assay type: functional
[33] = system: Streptococcus pneumoniae; experiment: Bactericidal activity against penicillin intermediate-sensitive Streptococcus pneumoniae; assay type: functional
[34] = system: Staphylococcus saprophyticus; experiment: Antibacterial activity against Staphylococcus saprophyticus; assay type: functional
[35] = system: Enterococcus faecalis; experiment: Antibacterial activity against vancomycin-sensitive/high-level gentamycin-resistant Enterococcus faecalis isolate HH22 in po dosed mouse systemic infection model; assay type: functional; details: EnGen0297, po
[36] = system: Staphylococcus epidermidis; experiment: Antibacterial activity against methicillin-resistant Staphylococcus epidermidis; assay type: functional
[37] = system: Enterococcus faecium; experiment: Bacteriostatic activity against vancomycin-sensitive Enterococcus faecium; assay type: functional
[38] = system: Streptococcus dysgalactiae subsp. equisimilis; experiment: Antibacterial activity against Streptococcus equisimilis; assay type: functional
[39] = system: Enterococcus faecium; experiment: Bacteriostatic activity against vancomycin-resistant Enterococcus faecium; assay type: functional
[40] = system: Streptococcus constellatus; experiment: Antibacterial activity against Streptococcus constellatus; assay type: functional
[41] = system: Rattus norvegicus; experiment: Toxicity in female rat assessed as effect on reticulocyte count at 100 mg/kg/day, po bid administered for 4 weeks (reference value: 1.48%); assay type: organism-based; design: route oral; details: in vivo, 672 h
[42] = system: Staphylococcus aureus; experiment: Antibacterial activity against methicillin-sensitive Staphylococcus aureus; assay type: functional
[43] = system: Streptococcus agalactiae; experiment: Antibacterial activity against Streptococcus agalactiae; assay type: functional
[44] = system: Enterococcus faecalis; experiment: Bacteriostatic activity against vancomycin-sensitive Enterococcus faecalis; assay type: functional
[45] = system: Streptococcus pyogenes; experiment: Antibacterial activity against Streptococcus pyogenes isolate 556; assay type: functional
[46] = system: Streptococcus anginosus; experiment: Antibacterial activity against Streptococcus anginosus; assay type: functional
[47] = system: Staphylococcus haemolyticus; experiment: Antibacterial activity against Staphylococcus haemolyticus; assay type: functional
[48] = system: Streptococcus pneumoniae; experiment: Bactericidal activity against penicillin-resistant Streptococcus pneumoniae; assay type: functional
[49] = system: Streptococcus mitis; experiment: Antibacterial activity against Streptococcus mitis; assay type: functional
[50] = system: Enterococcus faecalis; experiment: Antibacterial activity against vancomycin-sensitive Enterococcus faecalis ATCC 29212 in po dosed mouse systemic infection model; assay type: functional; details: ATCC 29212, po
[51] = system: Staphylococcus aureus; experiment: Antibacterial activity against methicillin-sensitive Staphylococcus aureus ATCC 29213; assay type: functional

## CC(=O)NC[C@H]1CN(c2ccc(N3CCOCC3)c(F)c2)C(=O)O1 [LINEZOLID]
[1]
  ED50: 7.8 mg/kg
[2]
  Activity: 54.74 fL
[3]
  MIC: 0.06 µg/mL (≈ 0.178 µM)
[4]
  IC50: 24 µM
[5]
  ED50: 8.7 mg/kg
[6]
  ED50: 9.3 mg/kg
[7]
  MIC90: 2 µg/mL (≈ 5.93 µM)
[8]
  MIC50: 1 µg/mL (≈ 2.96 µM)
  MIC90: 1 µg/mL (≈ 2.96 µM)
[9]
  MIC90: 8 µg/mL (≈ 23.7 µM)
[10]
  Activity: 30.18%
[11]
  Activity: 5.52 ×10¹² /L
[12]
  Activity: 20.52 pg
[13]
  MIC50: 1 µg/mL (≈ 2.96 µM)
  MIC90: 1 µg/mL (≈ 2.96 µM)
[14]
  ED50: 6 mg/kg
[15]
  Activity: 1.9 ×10⁹ /L
[16]
  ED50: 8.17 mg/kg
[17]
  ED50: 9 mg/kg
[18]
  MIC50: 0.5 µg/mL (≈ 1.48 µM)
  MIC90: 1 µg/mL (≈ 2.96 µM)
[19]
  MIC50: 1 µg/mL (≈ 2.96 µM)
  MIC90: 1 µg/mL (≈ 2.96 µM)
[20]
  Activity: 86.2%
[21]
  MIC: > 16 µg/mL
[22]
  Activity: 112.8 g/L
[23]
  MIC50: 0.5 µg/mL (≈ 1.48 µM)
  MIC90: 0.5 µg/mL (≈ 1.48 µM)
[24]
  ED50: 10.2 mg/kg
[25]
  ED50: 5.9 mg/kg
[26]
  ED50: 6.3 mg/kg
[27]
  IC50: 6.3 µg/mL (≈ 18.7 µM)
[28]
  MIC50: 0.5 µg/mL (≈ 1.48 µM)
  MIC90: 1 µg/mL (≈ 2.96 µM)
[29]
  ED50: 16.8 mg/kg
[30]
  Activity: 487.4 ×10⁹ /L
[31]
  Activity: 13%
[32]
  MIC50: 0.5 µg/mL (≈ 1.48 µM)
  MIC90: 1 µg/mL (≈ 2.96 µM)
[33]
  MIC50: 0.5 µg/mL (≈ 1.48 µM)
  MIC90: 0.5 µg/mL (≈ 1.48 µM)
[34]
  MIC50: 1 µg/mL (≈ 2.96 µM)
  MIC90: 1 µg/mL (≈ 2.96 µM)
[35]
  ED50: 5.6 mg/kg
[36]
  MIC50: 0.5 µg/mL (≈ 1.48 µM)
  MIC90: 1 µg/mL (≈ 2.96 µM)
[37]
  MIC50: 1 µg/mL (≈ 2.96 µM)
  MIC90: 1 µg/mL (≈ 2.96 µM)
[38]
  MIC: 0.5 µg/mL (≈ 1.48 µM)
  MIC50: 0.5 µg/mL (≈ 1.48 µM)
  MIC90: 1 µg/mL (≈ 2.96 µM)
[39]
  MIC: 1 µg/mL (≈ 2.96 µM)
  MIC50: 1 µg/mL (≈ 2.96 µM)
  MIC90: 1 µg/mL (≈ 2.96 µM)
[40]
  MIC50: 1 µg/mL (≈ 2.96 µM)
  MIC90: 1 µg/mL (≈ 2.96 µM)
[41]
  Activity: 1.64%
[42]
  MIC50: 1 µg/mL (≈ 2.96 µM)
  MIC90: 1 µg/mL (≈ 2.96 µM)
[43]
  MIC: 1 µg/mL (≈ 2.96 µM)
  MIC50: 1 µg/mL (≈ 2.96 µM)
  MIC90: 1 µg/mL (≈ 2.96 µM)
[44]
  MIC50: 1 µg/mL (≈ 2.96 µM)
  MIC90: 1 µg/mL (≈ 2.96 µM)
[45]
  MIC: 1 µg/mL (≈ 2.96 µM)
[46]
  MIC50: 0.5 µg/mL (≈ 1.48 µM)
  MIC90: 1 µg/mL (≈ 2.96 µM)
[47]
  MIC: 0.5 µg/mL (≈ 1.48 µM)
  MIC50: 0.5 µg/mL (≈ 1.48 µM)
  MIC90: 1 µg/mL (≈ 2.96 µM)
[48]
  MIC50: 0.5 µg/mL (≈ 1.48 µM)
  MIC90: 0.5 µg/mL (≈ 1.48 µM)
[49]
  MIC50: 1 µg/mL (≈ 2.96 µM)
  MIC90: 1 µg/mL (≈ 2.96 µM)
[50]
  ED50: 13.4 mg/kg
[51]
  MIC: 1 µg/mL (≈ 2.96 µM)
